Residues, ends and D or L forms follow the SMILES beside them. *: point of attachment. Phenylacetyl(4-E-phenylazo) = O=C(Cc1ccc(/N=N/c2ccccc2)cc1)*; X1 = O=C(Cc1ccc(/N=N/c2ccc(O)cc2)cc1)*
What was measured:
[1] = target: T1, NAD-dependent protein deacetylase sirtuin-1 (Homo sapiens, UniProt Q96EB6); assay: Inhibition of recombinant human C-terminal His6-tagged SIRT1 (Met1 to Ser747 residues) demyristoylase activity expressed in Escherichia coli using p53(Myr)-AMC as substrate measured after 3 hrs in presence of NAD+ and trypsin by fluorescence assay
T1 sequence (Q96EB6 whole entry): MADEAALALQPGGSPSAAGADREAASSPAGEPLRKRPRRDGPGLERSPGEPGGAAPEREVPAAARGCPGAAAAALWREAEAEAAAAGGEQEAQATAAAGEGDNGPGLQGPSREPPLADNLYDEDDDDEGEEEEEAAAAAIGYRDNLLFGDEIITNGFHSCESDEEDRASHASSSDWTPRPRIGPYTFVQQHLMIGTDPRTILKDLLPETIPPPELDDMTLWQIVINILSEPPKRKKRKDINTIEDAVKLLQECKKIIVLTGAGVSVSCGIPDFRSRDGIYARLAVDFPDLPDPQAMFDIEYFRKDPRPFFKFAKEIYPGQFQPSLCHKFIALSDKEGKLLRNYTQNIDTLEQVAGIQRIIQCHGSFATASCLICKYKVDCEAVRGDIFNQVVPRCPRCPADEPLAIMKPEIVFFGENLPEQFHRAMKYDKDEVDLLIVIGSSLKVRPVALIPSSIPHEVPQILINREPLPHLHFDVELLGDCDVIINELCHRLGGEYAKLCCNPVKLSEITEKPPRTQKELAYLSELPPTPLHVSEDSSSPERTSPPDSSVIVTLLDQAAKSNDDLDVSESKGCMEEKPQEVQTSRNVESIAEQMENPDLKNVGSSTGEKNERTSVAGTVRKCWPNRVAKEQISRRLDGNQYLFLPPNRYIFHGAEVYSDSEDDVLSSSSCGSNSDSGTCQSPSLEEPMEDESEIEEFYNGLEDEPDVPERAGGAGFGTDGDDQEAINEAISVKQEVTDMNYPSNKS
In short: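 SIRT1 at 14 nM final with 50 μM p53(Myr)-AMC and 500 μM NAD⁺ in Tris-HCl pH 8.0/NaCl/DTT/Triton buffer, 0.5% DMSO, 3 h at room temperature. Trypsin (100 nM final) plus nicotinamide (1 mM final) then added. Fluorescence Ex 355/Em 460 nm read every 5 min for 20 min at 37 °C. n = 3.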

[2] = target: T1, NAD-dependent protein deacetylase sirtuin-1; assay: Inhibition of recombinant human C-terminal His6-tagged SIRT1 (Met1 to Ser747 residues) defatty-acylase activity expressed in Escherichia coli using SFP3 as substrate measured at 5 mins interval for 60 mins in presence of NAD+ by fluorescence assay
[3] = target: T2, NAD-dependent protein deacetylase sirtuin-2 (Homo sapiens, UniProt Q8IXJ6); assay: Inhibition of recombinant human SIRT2 deacylation activity using Fluor de Lys Sirt2 as substrate measured at 5 mins interval for 30 mins in presence of NAD+ by fluorescence assay
T2 sequence (Q8IXJ6 whole entry): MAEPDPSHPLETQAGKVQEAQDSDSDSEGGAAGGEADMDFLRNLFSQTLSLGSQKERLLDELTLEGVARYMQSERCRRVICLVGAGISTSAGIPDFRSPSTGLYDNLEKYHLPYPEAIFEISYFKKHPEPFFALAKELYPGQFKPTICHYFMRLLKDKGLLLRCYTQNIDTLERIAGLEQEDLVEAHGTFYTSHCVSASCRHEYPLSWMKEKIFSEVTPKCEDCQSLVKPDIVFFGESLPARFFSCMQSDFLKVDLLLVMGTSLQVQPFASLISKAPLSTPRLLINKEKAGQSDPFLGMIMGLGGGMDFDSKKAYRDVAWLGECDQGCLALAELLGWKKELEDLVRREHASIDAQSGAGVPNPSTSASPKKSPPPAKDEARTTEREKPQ

[4] = target: T2, NAD-dependent protein deacetylase sirtuin-2; assay: Inhibition of recombinant human SIRT2 defatty-acylase activity using SFP3 as substrate measured at 5 mins interval for 60 mins in presence of NAD+ by fluorescence assay
[5] = target: T2, NAD-dependent protein deacetylase sirtuin-2; assay: Inhibition of recombinant human SIRT2 demyristoylase activity using p53(Myr)-AMC as substrate measured after 3 hrs in presence of NAD+ and trypsin by fluorescence assay
[6] = target: T3, NAD-dependent protein deacetylase sirtuin-3, mitochondrial (Homo sapiens, UniProt Q9NTG7); assay: Inhibition of recombinant human SIRT3 (118 to 399 residues) defatty-acylase activity expressed in Escherichia coli using SFP3 as substrate measured at 5 mins interval for 60 mins in presence of NAD+ by fluorescence assay
T3 sequence (Q9NTG7 whole entry): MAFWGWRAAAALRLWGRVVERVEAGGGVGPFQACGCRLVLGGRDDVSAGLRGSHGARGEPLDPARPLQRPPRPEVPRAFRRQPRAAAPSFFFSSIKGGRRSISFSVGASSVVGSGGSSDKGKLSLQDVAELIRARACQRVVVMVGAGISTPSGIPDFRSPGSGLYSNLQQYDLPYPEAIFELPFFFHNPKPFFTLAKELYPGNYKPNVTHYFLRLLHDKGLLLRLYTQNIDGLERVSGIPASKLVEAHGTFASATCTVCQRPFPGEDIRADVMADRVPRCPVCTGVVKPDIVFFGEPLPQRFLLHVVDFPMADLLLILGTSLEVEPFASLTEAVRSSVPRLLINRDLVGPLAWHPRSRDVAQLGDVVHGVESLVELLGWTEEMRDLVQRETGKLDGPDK

[7] = target: T3, NAD-dependent protein deacetylase sirtuin-3, mitochondrial; assay: Inhibition of recombinant human SIRT3 (118 to 399 residues) demyristoylase activity expressed in Escherichia coli using p53(Myr)-AMC as substrate measured after 3 hrs in presence of NAD+ and trypsin by fluorescence assay

SMILES	IC50 [1] [nM]	IC50 [2] [nM]	IC50 [3] [nM]	IC50 [4] [nM]	IC50 [5] [nM]	IC50 [6] [nM]	IC50 [7] [nM]
Cc1cc(C)nc(SCC(=O)Nc2ncc(Cc3cccc4ccccc34)s2)n1	> 10000	> 10000	–	–	–	–	–
CCCCCCCCCCCCCC(=O)NCCCC[C@H](NC(=O)OCc1ccccc1)C(=O)Nc1ccccc1	–	–	> 1000	> 2000	–	–	–
C[C@H](NC(=O)[C@H](CCCCNC(=O)Cc1ccc(/N=N/c2ccc(OCCc3ccccc3)cc2)cc1)NC(=O)OCc1ccccc1)C(N)=O	–	> 2000	400	> 2000	> 2000	> 2000	–
C[C@H](NC(=O)[C@H](CCCCNC(=O)Cc1ccc(/N=N/c2ccc(OCc3ccccc3)cc2)cc1)NC(=O)OCc1ccccc1)C(N)=O	–	–	190	> 2000	–	–	–

More lines, now with the values ahead:

IC50 [1] [nM]	IC50 [2] [nM]	IC50 [3] [nM]	IC50 [4] [nM]	IC50 [5] [nM]	IC50 [6] [nM]	IC50 [7] [nM]	SMILES
–	–	190	> 2000	–	–	–	C[C@H](NC(=O)[C@H](CCCCNC(=O)Cc1ccc(/N=N/c2ccc(O)cc2)cc1)NC(=O)OCc1ccccc1)C(N)=O
84	270	110	63	250	–	–	CC[C@H](C)[C@H](NC(C)=O)C(=O)N[C@@H](CCCCNC(=O)Cc1ccc(/N=N/c2ccccc2)cc1)C(=O)N[C@@H](CCCNC(=N)N)C(N)=O
71	48	180	19	51	77	340	CC[C@H](C)[C@H](NC(=O)[C@H](CCCNC(=N)N)NC(C)=O)C(=O)N[C@@H](CCCCNC(=O)Cc1ccc(/N=N/c2ccccc2)cc1)C(=O)N[C@@H](CCCNC(=N)N)C(=O)N[C@@H](Cc1ccc(O)cc1)C(N)=O (Ac-RIK(Phenylacetyl(4-E-phenylazo))RY-NH2)
50	120	110	19	44	55	190	CC[C@H](C)[C@H](NC(=O)[C@H](CCCNC(=N)N)NC(C)=O)C(=O)N[C@@H](CCCCNC(=O)Cc1ccc(/N=N/c2ccc(O)cc2)cc1)C(=O)N[C@@H](CCCNC(=N)N)C(=O)N[C@@H](Cc1ccc(O)cc1)C(N)=O (Ac-RIK(X1)RY-NH2)

Source: ChEMBL document CHEMBL4304758, “Development of Peptide-Based Sirtuin Defatty-Acylase Inhibitors Identified by the Fluorescence Probe, SFP3, That Can Efficiently Measure Defatty-Acylase Activity of Sirtuin” (J Med Chem, 2019)
